Source: ChEMBL document CHEMBL1149086, “Antimalarial and antitumor evaluation of novel C-10 non-acetal dimers of 10beta-(2-hydroxyethyl)deoxoartemisinin” (J Med Chem, 2004)

Columns and labels:
Jurkat = assay: Inhibitory concentration against Jurkat cells; type: functional, cell-based; conditions: Homo sapiens
How it was run: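 Jurkat cells were grown in RPMI-1640 with 10% v/v FBS and 1% v/v L-glutamine at 37 °C under humidified 5% CO2, kept below 1 × 10⁶ cells/mL, with viability above 95%. Cells were plated at 1 × 10⁵/well and exposed to 10⁻¹⁰–10⁻⁴ M drug for 72 h, with final DMSO below 0.5% v/v. [³H]-thymidine (0.5 μCi/well) was added at 48 h for the final 24 h, and incorporation was read by β-scintillation counting.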

HL-60 = assay: Inhibitory concentration against HL60 cells; type: functional, cell-based; conditions: Homo sapiens
How it was run: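 HL60 (2.5 × 10⁴/well) or Jurkat (1 × 10⁵/well) in RPMI-1640 with 10% FBS and 1% L-glutamine, 5% CO2, 37 °C. Exposed to 10⁻¹⁰–10⁻⁴ M for 72 h, final DMSO below 0.5% v/v. [3H]-thymidine (0.5 μCi) added for the final 24 h. Incorporation counted by β-scintillation.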

COc1cccc2c1C(=O)c1c(O)c3c(c(O)c1C2=O)C[C@@](O)(C(=O)CO)C[C@@H]3O[C@H]1C[C@H](N)[C@H](O)[C@H](C)O1 [DOXORUBICIN]
IC50 (Jurkat): 1.7 µM | IC50 (HL-60): 0.51 µM
